Assays:
Cathepsin B = Cathepsin B (Homo sapiens, UniProt P07858); experiment: Cathepsin B-mediated hydrolysis of peptide constructs followed by HPLC; assay type: biochemical; conditions: Cathepsin B 1.34 × 10^−13 M, 25 °C, least-squares regression
Summary of the method: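 Substrate at 1·10^-7 M with cathepsin B (1.34·10^-13 M, activated by 1 mM DTT) in 50 mM sodium citrate pH 6.0, 1 mL, filter-sterilized, held dark at 25 °C. Repeated reversed-phase HPLC injections ran over ≥6× reaction half-life; UV detection at 220 nm. Percentage substrate remaining came from peak area versus known injected amount. Pseudo-first-order half-life given as mean ± SD; ≥3 repeats.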

HT29 xenograft tumors = experiment: In vivo tumor uptake of GNRs, gold content by ICP-MS; set-up: species or system mice; conditions: CA074 10 mg/kg i.p., peptide GNR 8 OD i.v., 24 hr
Summary of the method: (§1)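 Male athymic Swiss nude mice carried bilateral subcutaneous HT29, HCT116 and DLD1 xenografts (1×10^6 cells in PBS). At 7–8 mm tumors, mice were randomized, n=4/group. CA074 10 mg/kg i.p. daily; 100 μL of 8 OD GNR i.v. by tail vein on day 3 of CA074. At 24 hr, tumors and organs were harvested, weighed, lyophilized and digested in aqua regia. Gold by ICP-MS per gram dry tissue; mean ± SEM, unpaired two-tailed t-test.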

PANC1 = experiment: In vitro uptake of GNRs, gold content by ICP-MS; assay type: cell-based, Human; conditions: 10 μM CA074 for 12 hr, then peptide GNR 24 hr
Summary of the method: (§2)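 Cells in 10% FBS medium (HT29 McCoy's, MDA MB231 DMEM, PANC1 RPMI 1640) at 37 °C, 5% CO2. At 70% confluence: 10 μM CA074 for 12 hr, then 0.05 OD GNR in serum-free medium for 24 hr. Cells washed, trypsinized, pelleted, dried at 56 °C and digested in aqua regia (60 °C, 4 hr). Gold measured by ICP-MS against gold standards, normalized to cell count; mean ± SEM.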

HCT116 xenograft tumors = experiment: In vivo tumor uptake of GNRs, gold content by ICP-MS; set-up: species or system mice; conditions: CA074 10 mg/kg i.p., peptide GNR 8 OD i.v., 24 hr
Summary of the method: as §1

HT29 = experiment: In vitro uptake of GNRs, gold content by ICP-MS; assay type: cell-based, Human; conditions: 10 μM CA074 for 12 hr, then peptide GNR 24 hr
Summary of the method: as §2

MDAMB231 = experiment: In vitro uptake of GNRs, gold content by ICP-MS; assay type: cell-based, Human; conditions: 10 μM CA074 for 12 hr, then peptide GNR 24 hr
Summary of the method: as §2

Compound | degradation reaction half-life (t½) relative to native GFGFVG peptide (Cathepsin B) | effect of inhibitor on peptide GNR uptake by xenograft tumors (ICP-MS) (HT29 xenograft tumors) | change in peptide GNR uptake (ICP-MS) with CA074 compared to peptide GNRs alone (PANC1) | effect of inhibitor on peptide GNR uptake by xenograft tumors (ICP-MS) (HCT116 xenograft tumors) | change in peptide GNR uptake (ICP-MS) with CA074 compared to peptide GNRs alone (HT29) | change in peptide GNR uptake (ICP-MS) with CA074 compared to peptide GNRs alone (MDAMB231)
MeO-PEG20k-GFGFVG [PEGylated GFGFVG] | nearly three-fold |  |  |  |  | 
MeO-PEG20k-GGFGFVGGR9WC | about three-fold higher |  |  |  |  | 
CCCNC(=O)[C@H]1O[C@@H]1C(=O)N[C@H](C(=O)N1CCC[C@H]1C(=O)O)[C@@H](C)CC [CA074] |  | abrogates the increased uptake | two-fold reduction | abrogates the increased uptake | two-fold reduction | two-fold reduction
